Results from different studies.
Protocols differ between the studies behind these lines.

| SMILES | tested on | assay | system | conditions | measurement | result |
| --- | --- | --- | --- | --- | --- | --- |
| CCN(CC)Cc1cc(Nc2ccnc3cc(Cl)ccc23)ccc1O | Dengue virus | viral replication, inhibitor | BHK-21, DENV2 | 50 µM, 24 h, replicon | inhibition | 76.3% |
| CCN(CC)CCNc1ccc(C)c2sc3ccccc3c(=O)c12 | Zaire ebolavirus | viral replication, inhibitor | HeLa |  | IC50 | 3270 nM |
| CC[C@H](C)[C@H]1C(=O)N2CCC[C@H]2C(=O)O[C@H](C(C)(C)C)C[C@@H](C)C[C@H](O)[C@H](C)C2=N[C@@H](CCC(=O)N[C@@H](Cc3ccc(OC)cc3)C(=O)N(C)[C@@H](C)C(=O)N1C)CS2 | Dengue virus | viral replication | Huh7.5 | 24 h | IC50 | 3.3 nM |
| Cc1cccc(-n2ncc(Cl)c(Cl)c2=O)c1 | NCI-H23 | cell growth or viability, resazurin |  | 96 h | IC50 | 210 nM |
| CC(C)(N)CNC(=O)C[C@H]1CC[C@]2(CC1)OO[C@]1(O2)C2CC3CC(C2)CC1C3 | Zaire ebolavirus | viral replication, inhibitor | HeLa |  | IC50 | 4530 nM |
| Nc1ncn([C@@H]2O[C@H](CO)[C@@H](O)[C@H]2O)c(=O)n1 | Zaire ebolavirus | viral replication, inhibitor | Vero C1008 | 50 µM, 72 h | inhibition | 86% |
| CCN(CC)Cc1cc(Nc2ccnc3cc(Cl)ccc23)ccc1O | Zaire ebolavirus | viral replication, inhibitor | Huh-7 | 24 h | IC50 | 2130 nM |
| CC1=C(O)C(=O)C=C2C1=CC=C1[C@@]2(C)CC[C@@]2(C)[C@@H]3C[C@](C)(C(=O)OCCCn4cc(C=O)c5ccccc54)CC[C@]3(C)CC[C@]12C | Bel-7402 | cell growth or viability, MTT |  | 48 h | IC50 | 770 nM |
| c1ccc([C@@H]2C[C@H]2NC2CCNCC2)cc1 | MOLM-13 | cell growth or viability, resazurin |  | 96 h | EC50 | 0.91 nM |
| Nc1ncnc2c([C@@H]3N[C@H](CO)[C@@H](O)[C@H]3O)c[nH]c12 | Dengue virus | viral replication | Vero 76, DENV2 | 3 µM | inhibition | 11% |
| CCN(CC)CCCC(C)Nc1ccnc2cc(Cl)ccc12 (stereo not drawn) | Dengue virus | viral replication, inhibitor | BHK-21, DENV2 | 50 µM, 24 h, replicon | inhibition | 54.8% |
| CC1=C(O)C(=O)C=C2C1=CC=C1[C@@]2(C)CC[C@@]2(C)[C@@H]3C[C@](C)(C(=O)O)CC[C@]3(C)CC[C@]12C | Bel-7402 | cell growth or viability, MTT |  | 48 h | IC50 | 790 nM |
